Rows were chosen to be rich in hits. Some 2.2% of all compounds tested hit in one or more screens of this group.
CHRM5 antagonist: human M5 muscarinic receptor antagonists, primary screen, CHO cells, Fluo-8 calcium fluorescence; CHO-hM5 cells, ACh EC80; inhibition, % at 3 µM; 360,000 compounds, 0.59% hits;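 active = inhibition above a per-plate cutoff, the mean of that plate's test compounds plus 3 SD, cut at about 27% in these data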;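 note: 0% = acetylcholine EC80 with DMSO and 100% = DMSO without agonist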
CHRM5 agonist: human M5 muscarinic receptor agonists, primary screen, CHO-K1 cells, Fluo-8 calcium fluorescence; Muscarinic acetylcholine receptor M5 (Homo sapiens), P08912; CHO-K1 hM5 cells; 0% DMSO wells, 100% maximal acetylcholine response; activation, % at 3 µM; 360,000 compounds, 0.19% hits;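 active = activation above the run's mean over test compounds plus 3 SD, cut at about 23% in these data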;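 note: signal is peak over basal fluorescence ratio across the kinetic read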
CHRM1 agonist: human M1 muscarinic receptor agonists, primary screen, Fluo-8 calcium fluorescence, CHO-K1 cells, HTS; Muscarinic acetylcholine receptor M1 (Homo sapiens), P11229; CHO-K1 hM1, agonist mode; 0% DMSO, 100% acetylcholine EC100; activation, % at 3 µM; 360,000 compounds, 0.33% hits;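 active = activation above the run's mean compound activation plus 3 SD, cut at about 16% in these data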;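 note: peak over basal fluorescence ratio within a 140 s kinetic read after compound addition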
Target sequence (P11229 whole entry, looked up): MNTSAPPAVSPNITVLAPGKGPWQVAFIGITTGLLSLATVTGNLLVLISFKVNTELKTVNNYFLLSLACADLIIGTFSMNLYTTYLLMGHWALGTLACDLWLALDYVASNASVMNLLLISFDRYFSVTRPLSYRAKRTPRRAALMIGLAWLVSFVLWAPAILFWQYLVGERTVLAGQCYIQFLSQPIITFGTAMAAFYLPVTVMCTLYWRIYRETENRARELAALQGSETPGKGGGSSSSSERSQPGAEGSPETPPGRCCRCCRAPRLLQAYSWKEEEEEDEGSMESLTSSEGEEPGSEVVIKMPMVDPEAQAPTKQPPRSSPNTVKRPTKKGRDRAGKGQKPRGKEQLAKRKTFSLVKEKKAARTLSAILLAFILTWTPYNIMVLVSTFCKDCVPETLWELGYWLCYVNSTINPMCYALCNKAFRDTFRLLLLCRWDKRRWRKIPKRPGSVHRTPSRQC
CHRM1 PAM: human M1 muscarinic receptor positive allosteric modulators, primary screen, CHO-K1 cells, Fluo-8 calcium fluorescence, 1536-well; AID 588819, 2011; 360,000 compounds, 0.088% hits; CHO-K1 hM1, ACh EC20; 0% = ACh EC20, 100% = maximal ACh; Muscarinic acetylcholine receptor M1 (Homo sapiens), P11229; activation, % at 3 µM; in the data active = activation above about 19%, passing the limit was not always enough
M5 PAM: human M5 muscarinic receptor positive allosteric modulators, primary screen, CHO-K1 cells, Fluo-8 calcium fluorescence. 360,000 compounds, 0.3% hits. activation, % at 3 µM. AID 624038, 2012. CHO-K1 hM5, ACh EC20 PAM; 0% = ACh EC20, 100% = ACh EC100;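 active = activation above the run cutoff, the mean activation of all test compounds plus 3 SD, cut at about 18% in these data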
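Assay system: CHO-K1 hM5 cells. Also added: acetylcholine at EC20 concentration, added after compound. Dosing: 3 µM, single dose. Times: compound preincubation 140 s before EC20 acetylcholine addition. Signal: Fluo-8 calcium fluorescence. Measure: % activation relative to EC20 and EC100 ACh responses. Repeats: singlicate, one well per test compound.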
M1 antag: human M1 muscarinic receptor antagonists, primary screen, CHO-K1 cells, Fluo-8 calcium fluorescence, 1536-well; 360,000 compounds, 1.3% hits; inhibition, % at 3 µM; CHO-K1 hM1, ACh EC80 antagonist; Muscarinic acetylcholine receptor M1 (Homo sapiens), P11229;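 active = percent inhibition above its own plate's cutoff, namely the mean of that plate's compound wells plus 3 SD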;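 note: peak over basal fluorescence ratio during 140 s after agonist addition; 0% = ACh EC80 plus DMSO and 100% = DMSO alone without agonist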
Active calls of the source: *; . = no result given.

SMILES	CHRM5 antagonist	CHRM5 agonist	CHRM1 agonist	CHRM1 PAM	M5 PAM	M1 antag
CCCC(=O)N1CCCC1(C)C(=O)Nc1cc(C)ccc1C (stereo unspecified)	7	4	0	14	9	-16
COC(=O)N1C(=O)[C@@](c2ccc(OC)cc2)(C(C)C)N1C(=O)OC	-3	3	6	15	20*	-16
CC(C)(C)c1ccc(OCCOc2ccc(C(C)(C)C)cc2NC=O)c(NC=O)c1	28*	1	-4	-13	-21	33
O=C1CN(C(=O)COC(=O)c2cc(Cl)ccc2[N+](=O)[O-])c2ccccc2N1	-1	1	0	0	-3	-3
CCOc1ccc(-c2nc(CSCC(=O)N3CCN(c4cccc(OC)c4)CC3)c(C)o2)cc1	27*	7	-2	-19	-20	35*
COc1ccc(S(=O)(=O)NCCSCc2ccco2)cc1Cl	3	-1	4	22*	-18	-30
O=C(CCC(=O)N1CCN(c2ccc(F)cc2)CC1)c1ccc(Cl)cc1	3	1	-1	1	-5	-5
CCCCNC(=O)C1(C)CCCCN1Cc1ccccc1-c1ccccc1 (stereo unspecified)	10	-2	-7	-25	-18	31*
CCN1CCN(C(=O)CCc2nnc(CCc3ccc(OC)cc3)o2)[C@@H](C)C1=O	4	-4	-1	15	4	-21
CCOC(=O)c1cnc(SC2CCc3ccccc3C2=O)nc1N (stereo unspecified)	0	-2	-3	10	-5	-16
CCOC(=O)C1CCC(CN(Cc2ccccc2)S(=O)(=O)c2ccc([N+](=O)[O-])cc2)CC1 (stereo unspecified)	-13	-2	-9	-2	7	8
CCOC(=O)C1CCCN(C2CC(=O)N(c3ccc(NC(C)=O)cc3)C2=O)C1 (stereo unspecified)	4	9	36*	-12	0	6
O=C1CCCN1CCCNc1nc(NCc2ccccc2)nc2ccsc12	90*	85*	92*	-33	-22	101*
COc1ccc(N2C(=O)CCC(C(=O)NCCN3CCOCC3)C2c2ccc(OC)c(OC)c2)cc1 (stereo unspecified)	6	-1	-2	-4	3	22*
COc1ccc(N2C(=O)NC(NS(=O)(=O)c3ccc(NC(C)=O)cc3)(C(F)(F)F)C2=O)cc1 (stereo unspecified)	10	-4	-2	-4	-4	15
O=C(Nc1cccc(NC(=O)c2ccccc2Cl)c1)c1ccco1	-2	-1	-1	-5	-2	-8
O=C(Cc1cccs1)Nc1nnc(SCc2ccc(C(F)(F)F)cc2)s1	6	0	-4	-3	-1	1
COc1cccc(C(=O)Oc2ccc3ccc(=O)oc3c2)c1	2	-3	-6	6	13	-10
CCOC(=O)C(=O)Nc1ccc(S(=O)(=O)Nc2nccs2)cc1	0	5	-1	15	2	-15
Cc1cc2nc(C)n(CCCN)c2cc1C	3	-1	-6	3	4	3
COc1ccccc1NS(=O)(=O)c1cccc(C(=O)NCC(c2ccccc2OC)N2CCCC2)c1 (stereo unspecified)	7	-11	-7	-20	-24	42*
NS(=O)(=O)c1ccc(CCNC(=O)C(=O)c2cn(CC(=O)N3CCCC3)c3ccccc23)cc1	-7	-1	-3	5	-1	-6
COc1ccc(S(=O)(=O)N2CCc3ccccc32)cc1C(=O)Nc1ccc(C(N)=O)cc1	37*	-3	-1	4	-37	1
Cc1nn(-c2ccccc2)c(C)c1C(=O)OCC(=O)N1c2ccccc2NC(=O)C1(C)C	22	8	0	-9	-21	33*
Cc1ccc(C)c(NC(=S)N2CCC(C(=O)c3ccc(F)cc3)CC2)c1	-2	-2	-4	2	-4	-8
SMILES	CHRM5 antagonist	CHRM5 agonist	CHRM1 agonist	CHRM1 PAM	M5 PAM	M1 antag
O=C(NCc1cccnc1)c1cc([N+](=O)[O-])ccc1N1CCOCC1	7	0	20*	0	2	-1
O=C(c1ccc(N2CCCC2=O)cc1)N1CCN(c2ccccc2)CC1	11	1	-3	5	45*	-2
Cc1cc(N2CCCCCC2)nc2ccccc12	22	-12	-7	-20	-41	35*
O=S(=O)(c1cc(F)ccc1F)N1CCN(c2ncccn2)CC1	-6	-9	-5	6	-3	-2
CC(C)(CNc1ccc([N+](=O)[O-])cc1Cl)N1CCOCC1	10	-2	-6	3	-2	-2
C=C1C(C(=O)Nc2ccc(OC)cc2)C1C(=O)Nc1ccc(OC)cc1 (stereo unspecified)	8	3	-3	-4	-3	25*
CC(C)c1ccccc1OCCCCCN1CCOCC1	6	-18	-8	-25	-26	62*
CC(=O)Nc1ccc(OCCCN2CCC(C(O)(c3ccccc3)c3ccccc3)CC2)cc1	64*	-7	.	.	-23	.
CC(C)c1ccccc1OCCCCN1CCCCC1	18	-18	-8	-27	-24	64*
Cc1ccccc1NC(=O)c1ccco1	5	0	-1	8	-2	-7
Cc1ncc([N+](=O)[O-])n1CC(O)CCl (stereo unspecified)	-10	14	17*	0	10	-22
CC(=O)Nc1ccccc1-c1cccc2nccn12	-5	1	-3	3	2	-6
COc1cc2c(cc1NC(=O)CN1CCN(S(=O)(=O)c3ccc(C)cc3)CC1)oc1ccccc12	9	-1	15	23*	-1	-31
COc1ccc(C2C3=C(COC3=O)Oc3cc4c(cc32)OCO4)cc1OC (stereo unspecified)	-1	-2	-1	29*	0	-25
COc1cc(C(C[N+](=O)[O-])c2c(C)[nH]c3ccccc23)ccc1O (stereo unspecified)	7	-1	-5	0	-5	4
COc1ccccc1NS(=O)(=O)c1cc(C(=O)NCc2cccnc2)ccc1C	-9	5	1	16	1	-26
COc1cccc(C(O)c2nc(/C=C/c3ccccc3)cs2)c1 (stereo unspecified)	3	-1	0	13	-5	-13
CCS(=O)(=O)c1nc(S(=O)(=O)c2ccc(Cl)cc2)c(NCCN2CCOCC2)s1	-17	-5	-3	1	4	-3
CCOC(=O)C1CCCN(Cc2c(C(=O)N3CCOCC3)nc3ccccn23)C1 (stereo unspecified)	1	8	23*	-10	2	14

From PubChem
